Measured values reported in ChEMBL document CHEMBL4680079, “Discovery of a Quinoline-4-carboxamide Derivative with a Novel Mechanism of Action, Multistage Antimalarial Activity, and Potent in Vivo Efficacy” (J Med Chem, 2016).
pEC50, pIC50: −log10 of the molar value. Values after ≈ are worked out from the molar mass of the structure shown.

Key:
Plasmodium falciparum = assay: Antiplasmodial activity against chloroquine-sensitive Plasmodium falciparum 3D7 infected in human red blood cells assessed as growth inhibition by SYBR Green fluorescence assay; type: functional, organism-based, RBC; conditions: 3D7, Erythrocyte
Outline: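 P. falciparum 3D7 grown in 5% human red cells in RPMI 1640 (pH 7.3) with 0.5% Albumax II, hypoxanthine and gentamicin at 37°C under 1% O₂/3% CO₂. Growth measured by SYBR green fluorescence (ex 485/em 528 nm), with mefloquine as assay control. EC50 calculated.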

[1] = Intrinsic clearance in CD1 mouse liver microsomes at 0.5 uM in presence of NADPH incubated upto 30 mins by UPLC-MS/MS analysis; type: ADME, Microsome; conditions: 0.5 h
Outline: (§1)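 Compound at 0.5 μM incubated with female CD1 mouse, male Sprague-Dawley rat or pooled human liver microsomes (0.5 mg/mL, 50 mM potassium phosphate, pH 7.4). Reaction started with excess NADPH. Samples taken at 0-30 min, quenched in acetonitrile, analysed by UPLC-MS/MS. Verapamil used as control, single time course.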

[2] = Kinetic aqueous solubility of the compound by laser nephelometry; type: physicochemical; conditions: read-out: Kinetic_solubility
Outline: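 Kinetic solubility measured by laser nephelometry. DMSO serial dilutions diluted into water to give final 100–5 μg/mL at 1.0% DMSO. Read immediately, in triplicate aliquots.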

[3] = Permeability of the compound at 10 uM incubated for 5 hrs by UPLC-MS/MS analysis based PAMPA method; type: ADME; conditions: read-out: permeability
Outline: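 PAMPA run on a lipid-oil-lipid tri-layer filter at pH 7.4. Compound at 10 μM in PBS (DMSO ≤5%) in donor wells, PBS in acceptor wells, kept 5 h at room temperature. Both compartments quantified by UPLC-MS/MS. Data accepted only when recovery exceeded 70%.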

HepG2 = assay: Antiproliferative activity against human HepG2 cells assessed as reduction in cell viability; type: cell-based
MRC5 = assay: Antiproliferative activity against human MRC5 cells assessed as reduction in cell viability after 68 hrs by resazurin dye based fluorescence assay; conditions: MRC5, 68 h
Outline: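 MRC-5 fibroblasts plated overnight as monolayers, exposed to compound pre-diluted in MEM for 68 h. Resazurin then added (final 50 μM) for 3 h, fluorescence read at ex 528/em 590 nm. Signal converted to % inhibition against high- and no-inhibition controls. Plates accepted at Z' > 0.5.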

[4] = Intrinsic clearance in Sprague-Dawley rat liver microsomes at 0.5 uM in presence of NADPH incubated upto 30 mins by UPLC-MS/MS analysis; type: ADME, Microsome; conditions: 0.5 h; outline: as §1
[5] = Intrinsic clearance in human liver microsomes at 0.5 uM in presence of NADPH incubated upto 30 mins by UPLC-MS/MS analysis; type: ADME, Microsome; conditions: 0.5 h; outline: as §1
[6] = Protein binding in CD1 mouse plasma measured after 5 hr by UPLC-MS/MS analysis based equilibrium dialysis method; type: ADME, cell-free; conditions: mouse, 5 h
Outline: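 Equilibrium dialysis of female CD1 mouse plasma spiked at 10 μg/mL (12-14 kDa membrane) against isotonic buffer for 5 h at ~37°C with shaking. Unbound fraction taken as the buffer/plasma peak-area ratio by UPLC-MS/MS. n=6 replicates, run in triplicate.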

[7] = target: Voltage-gated inwardly rectifying potassium channel KCNH2 (Homo sapiens, UniProt Q12809); assay: Inhibition of human ERG by IonWorks patch-clamp electrophysiology method
Outline: (§2)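 hERG K⁺ channel inhibition measured by IonWorks patch-clamp electrophysiology. Eight-point concentration-response curves made from 3-fold serial dilutions down from the maximum final assay concentration. Each curve generated on 2 occasions.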

hERG (KCNH2) = hERG (KCNH2) (Homo sapiens, UniProt Q12809); assay: Inhibition of human ERG at 11 uM by IonWorks patch-clamp electrophysiology method relative to control; outline: as §2
[8] = Clearance in NMRI mouse blood at 3 mg/kg, iv administered as bolus dose by UPLC-MS/MS analysis; type: ADME, organism-based
Outline: (§3)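 Intravenous bolus solution, 3 mg free base/kg (5 mL/kg; 10% DMSO, 90% saline), given to female NMRI mice (n=3). Compound level in blood determined by UPLC-MS/MS. PK parameters derived from the blood concentration-time curve.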

[9] = Volume of distribution at steady state in NMRI mouse at 3 mg/kg, iv administered as bolus dose by UPLC-MS/MS analysis; type: ADME, organism-based; conditions: in vivo, read-out: Vdss; outline: as §3
[10] = Half-life in NMRI mouse at 3 mg/kg, iv administered as bolus dose by UPLC-MS/MS analysis; type: ADME, organism-based; conditions: in vivo; outline: as §3
[11] = Cmax in NMRI mouse at 10 mg/kg, po administered as gavage by UPLC-MS/MS analysis; type: ADME, organism-based; design: route oral, dose 10 mg/kg; conditions: in vivo
Outline: (§4)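 Female NMRI mice (n=3) dosed by oral gavage as a solution at 10 mg free base/kg (10 mL/kg; vehicle 5 or 10% DMSO, 40% PEG400). Blood levels measured by UPLC-MS/MS. Parameters derived from the blood concentration-time curve.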

[12] = AUC in NMRI mouse at 10 mg/kg, po administered as gavage by UPLC-MS/MS analysis; type: ADME, organism-based; design: dose 10 mg/kg; conditions: in vivo; outline: as §4
[13] = Tmax in NMRI mouse at 10 mg/kg, po administered as gavage by UPLC-MS/MS analysis; type: ADME, organism-based; conditions: in vivo; outline: as §4
[14] = Oral bioavailability in NMRI mouse at 10 mg/kg administered via gavage by UPLC-MS/MS analysis; type: ADME, organism-based; conditions: in vivo; outline: as §4
Plasmodium berghei [15] = assay: Antiplasmodial activity against Plasmodium berghei ANKA infected in NMRI mouse assessed as reduction in parasitemia at 30 mg/kg, po QD for 4 days; type: functional; design: scale not given: the % may be the effect or the level left; conditions: time 4 day
Outline: (§5)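 Female NMRI mice (n=3 per group, randomized, not blinded) infected with GFP-transfected P. berghei ANKA. Oral dosing once daily for 4 days in 10% DMSO/40% PEG400/50% water or HPMC suspension vehicle. Parasitaemia measured by flow cytometry on blood collected 96 h after infection. Mice watched for toxicity over 4 h post-dose each day.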

Plasmodium berghei [16] = assay: Antiplasmodial activity against Plasmodium berghei ANKA infected in NMRI mouse assessed as survival days at 30 mg/kg, po QD for 4 days; type: functional; conditions: time 4 day
[17] = Toxicity in NMRI mouse assessed as maximum tolerated dose administered twice a day for 4 days; conditions: in vivo, time 4 day
Plasmodium berghei [18] = assay: Antiplasmodial activity against Plasmodium berghei ANKA infected in NMRI mouse assessed as reduction in parasitemia at 1 mg/kg, po QD for 4 days; type: functional; design: scale not given: the % may be the effect or the level left; conditions: time 4 day; outline: as §5
Plasmodium berghei [19] = assay: Antiplasmodial activity against Plasmodium berghei ANKA infected in NMRI mouse assessed as survival days at 1 mg/kg, po QD for 4 days; type: functional; conditions: time 4 day
[20] = Clearance in Sprague-Dawley rat blood at 1 mg/kg, iv administered as bolus dose by UPLC-MS/MS analysis; type: ADME, organism-based
Outline: (§6)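 Male Sprague Dawley rats (n=3/route) received an iv bolus solution at 1 mg free base/kg (5 mL/kg; 5% DMSO in saline). Blood sampled from 5 min to 30 or 48 h post-dose, mixed with two volumes water, frozen, then analysed by UPLC-MS/MS. Parameters derived from the blood concentration-time curve.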

[21] = Volume of distribution at steady state in Sprague-Dawley rat at 1 mg/kg, iv administered as bolus dose by UPLC-MS/MS analysis; type: ADME, organism-based; conditions: Sprague-Dawley, in vivo, read-out: Vdss; outline: as §6
[22] = Half-life in Sprague-Dawley rat at 1 mg/kg, iv administered as bolus dose by UPLC-MS/MS analysis; type: ADME, organism-based; conditions: Sprague-Dawley, in vivo; outline: as §6
[23] = Cmax in Sprague-Dawley rat at 3 mg/kg, po administered via gavage by UPLC-MS/MS analysis; type: ADME, organism-based; design: route oral, dose 3 mg/kg; conditions: in vivo
Outline: (§7)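 Oral gavage solution, 3 mg free base/kg (10 mL/kg; 0.5% w/v HPMC, 0.4% v/v Tween 80, 0.5% v/v benzyl alcohol), given to male Sprague Dawley rats (n=3). Blood taken at 5, 15, 30 min and 1, 2, 4, 6, 8, 24, 30 h, mixed with two volumes water, analysed by UPLC-MS/MS.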

[24] = Tmax in Sprague-Dawley rat at 3 mg/kg, po administered via gavage by UPLC-MS/MS analysis; type: ADME, organism-based; conditions: in vivo; outline: as §7
[25] = AUC in Sprague-Dawley rat at 3 mg/kg, po administered via gavage by UPLC-MS/MS analysis; type: ADME, organism-based; design: dose 3 mg/kg; conditions: in vivo; outline: as §7
[26] = Oral bioavailability in Sprague-Dawley rat at 3 mg/kg administered via gavage by UPLC-MS/MS analysis; type: ADME, organism-based; conditions: in vivo; outline: as §7

hERG (KCNH2), sequence (Q12809 whole entry): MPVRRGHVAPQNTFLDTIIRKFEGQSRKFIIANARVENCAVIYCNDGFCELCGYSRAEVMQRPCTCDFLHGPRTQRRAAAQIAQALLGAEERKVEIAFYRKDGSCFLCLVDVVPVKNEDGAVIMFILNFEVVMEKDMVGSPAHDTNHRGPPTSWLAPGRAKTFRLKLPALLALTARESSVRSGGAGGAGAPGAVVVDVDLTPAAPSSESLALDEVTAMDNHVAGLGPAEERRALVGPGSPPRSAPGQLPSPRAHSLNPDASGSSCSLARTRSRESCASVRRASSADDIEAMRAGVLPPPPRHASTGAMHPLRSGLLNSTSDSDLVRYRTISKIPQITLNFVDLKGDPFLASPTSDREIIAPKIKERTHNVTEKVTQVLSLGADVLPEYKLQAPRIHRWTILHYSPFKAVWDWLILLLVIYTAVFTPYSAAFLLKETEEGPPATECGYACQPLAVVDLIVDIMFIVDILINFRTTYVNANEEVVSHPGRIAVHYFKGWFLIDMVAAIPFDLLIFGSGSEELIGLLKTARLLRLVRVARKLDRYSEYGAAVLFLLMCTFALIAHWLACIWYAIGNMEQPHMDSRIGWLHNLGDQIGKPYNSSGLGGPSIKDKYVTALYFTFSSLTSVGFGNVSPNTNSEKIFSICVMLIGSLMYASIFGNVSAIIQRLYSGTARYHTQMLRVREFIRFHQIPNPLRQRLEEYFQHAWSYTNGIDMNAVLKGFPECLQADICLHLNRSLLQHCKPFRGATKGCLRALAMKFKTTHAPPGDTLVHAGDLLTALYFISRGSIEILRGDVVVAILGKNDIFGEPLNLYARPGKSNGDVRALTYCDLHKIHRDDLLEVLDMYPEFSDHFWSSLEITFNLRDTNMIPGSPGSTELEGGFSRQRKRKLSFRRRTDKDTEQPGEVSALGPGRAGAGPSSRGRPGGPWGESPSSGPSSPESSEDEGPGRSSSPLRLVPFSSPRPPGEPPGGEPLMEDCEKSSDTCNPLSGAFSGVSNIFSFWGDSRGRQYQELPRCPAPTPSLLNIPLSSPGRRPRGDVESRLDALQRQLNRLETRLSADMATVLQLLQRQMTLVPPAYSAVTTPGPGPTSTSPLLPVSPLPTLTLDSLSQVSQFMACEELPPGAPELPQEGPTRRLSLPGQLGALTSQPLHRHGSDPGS
Voltage-gated inwardly rectifying potassium channel KCNH2, sequence (Q12809 whole entry): as above

## CN(CCN1CCCC1)C(=O)c1cc(-c2ccc(CN3CCOCC3)cc2)nc2ccc(F)cc12
Plasmodium falciparum
  pEC50: 7.06
[1]
  CLH: < 0.5 mL/min/g
[2]
  solubility kinetic: > 210 µM
[3]
  Papp at 5 h, 10 µM: 13.7 ×10⁻⁶ cm/s
HepG2
  pEC50: < 4.30

## O=C(NCCN1CCCC1)c1cc(NCCCN2CCOCC2)nc2ccc(F)cc12
Plasmodium falciparum
  pEC50: 7.15
MRC5
  pEC50: 4.39
[1]
  CLH: 0.8 mL/min/g
[2]
  solubility kinetic: 230 µM (≈ 98.8 µg/mL)
[3]
  Papp at 5 h, 10 µM: 0.23 ×10⁻⁶ cm/s
[4]
  CLH: < 0.5 mL/min/g
[5]
  CLH: < 0.5 mL/min/g
[6]
  PPB: 59%
[7]
  pIC50: < 4.96
hERG (KCNH2)
  inhibition at 11 µM: 16%
[8]
  clearance: 14 mL/min/kg
[9]
  Vd: 3 L/kg
[10]
  half-life: 3.2 h
[11]
  Cmax: 315 ng/mL
[12]
  AUC: 1550 ng·h/mL
[13]
  Tmax: 2 h
[14]
  bioavailability: 15%
Plasmodium berghei [15]
  Activity: 93%
Plasmodium berghei [16]
  Survival: 7 days
[17]
  MTD at 96 h: 300 mg/kg

## O=C(NCCN1CCCC1)c1cc(-c2ccc(CN3CCOCC3)cc2F)nc2ccc(F)cc12
Plasmodium falciparum
  pEC50: 8.70
MRC5
  pEC50: 4.39
[1]
  CLH: < 0.5 mL/min/g
[2]
  solubility kinetic: 208 µM (≈ 100 µg/mL)
[3]
  Papp at 5 h, 10 µM: 13.2 ×10⁻⁶ cm/s
[4]
  CLH: < 0.5 mL/min/g
[5]
  CLH: 1.5 mL/min/g
Plasmodium berghei [18]
  Activity: 99.9%
Plasmodium berghei [19]
  Survival: 14 days
[20]
  clearance: 32 mL/min/kg
[21]
  Vd: 10 L/kg
[22]
  half-life: 4 h
[23]
  Cmax: 29 ng/mL
[24]
  Tmax: 8 h
[25]
  AUC: 507 ng·h/mL
[26]
  bioavailability: 33%
